Holding throughout (type): cell-based
The subject of assay [1] is Nucleic Acid. Description: Inhibition of microRNA miR-1 (unknown origin) transfected in mouse C2C12 cells at 5 uM after 48 hrs by luciferase reporter gene assay relative to DMSO-treated control. In outline: (§1)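 C2C12 co-transfected at 70% confluence with miR-1 luciferase reporter (0.25 µg) plus β-galactosidase plasmid (0.25 µg, transfection control) via lipofectamine 2000. After 6 h the medium was switched to DMEM with 2% horse serum to induce differentiation, and compound was added (DMSO final 1:1000). Cells were incubated 48 h at 37 °C, 5% CO2, then luciferase read and normalized to DMSO. Triplicates, mean ± SE (n = 3).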

In assay [2] the test system is Nucleic Acid. Description: Inhibition of microRNA miR-150 (unknown origin) transfected in mouse […] cells at 10 uM after 48 hrs by luciferase reporter gene assay relative to DMSO-treated control. The gist of the method: (§2)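 Cells transfected with the matching miRNA luciferase reporter ([…] for miR-150; A549 for miR-25 or miR-214), with β-gal as internal reference. Treated with 10 µM compound in high-glucose DMEM with 2% FBS (DMSO final 1:1000) for 48 h at 37 °C, 5% CO2. Luciferase signal was normalized to the DMSO control. Triplicates, mean ± SE (n = 3).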
(In general: A reporter such as luciferase makes a cellular process visible.)

The test system of assay [3] is Nucleic Acid. Description: Inhibition of microRNA miR-1 (unknown origin) transfected in mouse C2C12 cells at 10 uM after 48 hrs by luciferase reporter gene assay relative to DMSO-treated control. The gist of the method:
as §1

Assay [4] concerns Nucleic Acid. Description: Inhibition of microRNA miR-214 (unknown origin) transfected in human A549 cells at 10 uM after 48 hrs by luciferase reporter gene assay relative to DMSO-treated control. The gist of the method: as §2
Assay [5] relates to Nucleic Acid. Description: Inhibition of microRNA miR-25 (unknown origin) transfected in human A549 cells at 10 uM after 48 hrs by luciferase reporter gene assay relative to DMSO-treated control. In outline: as §2
For assay [6], the system named is Nucleic Acid. Description: Reduction in cytoplasmic level of microRNA miR-21 (unknown origin) transfected in human HeLa cells at 10 uM after 48 hrs by quantitative RT-PCR method relative to DMSO-treated control. In outline:
(§3)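 Total RNA (TRIZOL) taken after 48 h compound or DMSO treatment from differentiated C2C12 (miR-1), HeLa (miR-21), A549 (miR-25, miR-214), MCF-7 (miR-9) and […] (miR-150). 2 µg RNA per RT with miRNA-specific primers (16 °C 30 min, 42 °C 30 min, 85 °C 5 min). TaqMan qPCR: 95 °C 10 min, then 40 cycles of 95 °C 15 s and 60 °C 1 min. Comparative Ct method, normalized to DMSO; triplicates, mean ± SE (n = 3).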

The test system of assay [7] is Nucleic Acid. Description: Reduction in cytoplasmic level of microRNA miR-9 (unknown origin) transfected in human MCF7 cells at 10 uM after 48 hrs by quantitative RT-PCR method relative to DMSO-treated control. In outline:
as §3

Assay [8] relates to Nucleic Acid. Description: Reduction in cytoplasmic level of microRNA miR-1 (unknown origin) transfected in mouse C2C12 cells at 10 uM after 48 hrs by quantitative RT-PCR method relative to DMSO-treated control. In outline: as §3
In assay [9] the test system is Nucleic Acid. Description: Inhibition of microRNA miR-21 (unknown origin) transfected in human HeLa cells at 10 uM after 48 hrs by luciferase reporter gene assay relative to DMSO-treated control. In outline:
(§4)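 Reporter cells for miR-21 (HeLa) or miR-9 (MCF-7) given 10 µM compound for 48 h. Luciferase signal normalized to DMSO control. Triplicates, mean ± SE (n = 3).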

Assay [10] relates to Nucleic Acid. Description: Inhibition of microRNA miR-1 (unknown origin) transfected in mouse C2C12 cells after 48 hrs by luciferase reporter gene assay relative to DMSO-treated control. In outline: as §1
Assay [11] relates to Nucleic Acid. Description: Reduction in cytoplasmic level of microRNA miR-214 (unknown origin) transfected in human A549 cells at 10 uM after 48 hrs by quantitative RT-PCR method relative to DMSO-treated control. The gist of the method:
as §3

For assay [12], the system named is Nucleic Acid. Description: Inhibition of microRNA miR-9 (unknown origin) transfected in human MCF7 cells at 10 uM after 48 hrs by luciferase reporter gene assay relative to DMSO-treated control. The gist of the method: as §4
Assay [13] deals with Nucleic Acid. Description: Reduction in cytoplasmic level of microRNA miR-25 (unknown origin) transfected in human A549 cells at 10 uM after 48 hrs by quantitative RT-PCR method relative to DMSO-treated control. In outline:
as §3

Assay [14] deals with Nucleic Acid. Description: Reduction in cytoplasmic level of microRNA miR-150 (unknown origin) transfected in mouse […] cells at 10 uM after 48 hrs by quantitative RT-PCR method relative to DMSO-treated control. The gist of the method: as §3

Structures are written as SMILES. The source made the active and inactive calls. No cut-off for these calls is given here.

As to `COC12C(=O)c3ccccc3C(=O)C1C(C1CC1)=C2c1ccc(O)c2ncccc12` (centres undefined), the inhibition result with Nucleic Acid [1] is “Active”.
As to `COC12C(=O)c3ccccc3C(=O)C1C(c1ccc(OC(C)=O)c3ncccc13)=C2[Si](C)(C)C` (centres undefined), the inhibition entry in the assay with Nucleic Acid [1] is “inactive”.
Take `COC12C(=O)c3ccccc3C(=O)C1C(C1CC1)=C2c1ccc(OC(=O)OC(C)(C)C)c2ncccc12` (centres undefined): in the assay on Nucleic Acid [1], the inhibition result is “inactive”.
On to `COC12C(=O)c3ccccc3C(=O)C1C(C1CC1)=C2c1cnc2ccccc2c1` (centres undefined), for which the fold change (FC) with Nucleic Acid [2] was determined as 0.83; in the assay on Nucleic Acid [3] it was 1.36; in the assay with Nucleic Acid [4] it was 0.93; with Nucleic Acid [5] it was 1.
`COc1ccc(C2=CC3(OC)C(=O)c4ccccc4C(=O)C23)c2cccnc12` (centres undefined): the inhibition entry in the assay on Nucleic Acid [1] is “inactive”.
For `COC12C=C(c3ccc(OC(C)=O)c4ncccc34)C1C(=O)c1ccccc1C2=O` (centres undefined), the inhibition entry in the assay on Nucleic Acid [1] is “inactive”.
As for `COC12C(=O)c3ccccc3C(=O)C1C(c1ccccn1)=C2c1ccccc1` (centres undefined), the fold change (FC) with Nucleic Acid [2] amounted to 1.16; in the assay with Nucleic Acid [3] it was 0.9; in the assay on Nucleic Acid [4], 0.95; with Nucleic Acid [5] it was 0.95.
As for `COc1ccc(C2=C([Si](C)(C)C)C3(OC)C(=O)c4ccccc4C(=O)C23)c2cccnc12` (centres undefined), in the assay on Nucleic Acid [1], the inhibition entry is “Active”.
Regarding `COC12C(=O)c3ccccc3C(=O)C1C(c1ccccc1)=C2c1ccc(OC(=O)OC(C)(C)C)c2ncccc12` (centres undefined), the outcome with Nucleic Acid [6], with Nucleic Acid [7], with Nucleic Acid [11], in the assay with Nucleic Acid [13] and in the assay on Nucleic Acid [14] was inactive. Further, the fold change (FC) is 4 in the assay with Nucleic Acid [8]; 1.35 in the assay with Nucleic Acid [2]; 7.11 in the assay with Nucleic Acid [3]; 1.01 with Nucleic Acid [4]; 0.95 in the assay with Nucleic Acid [5]. In addition, the inhibition entry with Nucleic Acid [9] and in the assay on Nucleic Acid [12] was “inactive” in each case. For the same molecule, the inhibition entry in the assay with Nucleic Acid [10] was “Dose-dependent effect”.
Regarding `COC12C(=O)c3ccccc3C(=O)C1C(C1CC1)=C2c1ccccn1` (centres undefined), the fold change (FC) was 1.2 in the assay with Nucleic Acid [2], 1.55 in the assay with Nucleic Acid [3], 0.82 with Nucleic Acid [4] and 0.92 with Nucleic Acid [5].
As for `COC12C(=O)c3ccccc3C(=O)C1C(C1CC1)=C2c1cnccn1` (centres undefined), the fold change (FC) in the assay on Nucleic Acid [2] was 1.63; in the assay with Nucleic Acid [3], 0.84; in the assay on Nucleic Acid [4], 0.74; in the assay on Nucleic Acid [5], 0.83.
Take `COC12C(=O)c3ccccc3C(=O)C1C(C1CC1)=C2c1cncc2ccccc12` (centres undefined): the fold change (FC) in the assay on Nucleic Acid [2] was determined as 1.75; in the assay on Nucleic Acid [3], 0.87; in the assay with Nucleic Acid [4] it was 1.1; in the assay with Nucleic Acid [5] it was 1.16.
For `COc1ccc(C2=C(C3CC3)C3C(=O)c4ccccc4C(=O)C23OC)c2cccnc12` (centres undefined), the inhibition result in the assay with Nucleic Acid [1] is “Active”.
As for `COC12C=C(c3ccc(O)c4ncccc34)C1C(=O)c1ccccc1C2=O` (centres undefined), in the assay on Nucleic Acid [1], the inhibition result was “inactive”.
Consider `COC12C(=O)c3ccccc3C(=O)C1C(c1cnccn1)=C2c1ccccc1` (centres undefined), for which the fold change (FC) in the assay on Nucleic Acid [2] was 1.32; in the assay with Nucleic Acid [3] it was 1.12; in the assay with Nucleic Acid [4], 0.93; in the assay on Nucleic Acid [5] it was 1.01.
Take `COC12C=C(c3ccc(OC(=O)OC(C)(C)C)c4ncccc34)C1C(=O)c1ccccc1C2=O` (centres undefined): the inhibition entry in the assay with Nucleic Acid [1] was “inactive”.
On to `COC12C(=O)c3ccccc3C(=O)C1C(C1CC1)=C2c1cncnc1` (centres undefined), for which the fold change (FC) with Nucleic Acid [2] was 1.02; in the assay with Nucleic Acid [3], 2.06; in the assay with Nucleic Acid [4], 1.28; in the assay with Nucleic Acid [5], 1.16.
As to `COC12C(=O)c3ccccc3C(=O)C1C(C1CC1)=C2c1ccc(OC(C)=O)c2ncccc12` (centres undefined), in the assay with Nucleic Acid [1], the inhibition result was “inactive”.
For `COC12C(=O)c3ccccc3C(=O)C1C(c1ccccc1)=C2c1ccc(O)c2ncccc12` (centres undefined), the inhibition entry with Nucleic Acid [1] is “Active”.
With `COC12C(=O)c3ccccc3C(=O)C1C(c1ccc(OC(=O)OC(C)(C)C)c3ncccc13)=C2[Si](C)(C)C` (centres undefined), in the assay on Nucleic Acid [1], the inhibition entry was “inactive”.
For the molecule `COC12C(=O)c3ccccc3C(=O)C1C(c1ccc(O)c3ncccc13)=C2[Si](C)(C)C` (centres undefined), in the assay with Nucleic Acid [1], the inhibition result is “Active”.
Turning to `COc1ccc(C2=C(c3ccccc3)C3C(=O)c4ccccc4C(=O)C23OC)c2cccnc12` (centres undefined), in the assay on Nucleic Acid [1], the inhibition entry is “Active”.
As for `COC12C(=O)c3ccccc3C(=O)C1C(C1CC1)=C2c1cccnc1` (centres undefined), the fold change (FC) amounted to 1.04 in the assay with Nucleic Acid [2], 0.93 in the assay on Nucleic Acid [3], 0.91 in the assay with Nucleic Acid [4] and 0.97 in the assay on Nucleic Acid [5].
For `COC12C(=O)c3ccccc3C(=O)C1C(c1ccccc1)=C2c1ccc(OC(C)=O)c2ncccc12` (centres undefined), in the assay on Nucleic Acid [1], the inhibition entry was “inactive”.
As to `COC12C(=O)c3ccccc3C(=O)C1C(c1ccccc1)=C2c1ccccc1` (centres undefined), the fold change (FC) in the assay with Nucleic Acid [2] turned out to be 0.91; in the assay on Nucleic Acid [3], 0.45; with Nucleic Acid [4], 0.58; in the assay on Nucleic Acid [5], 0.63.

These data come from ChEMBL document CHEMBL2434879, “Small molecular inhibitors of miR-1 identified from photocycloadducts of acetylenes with 2-methoxy-1,4-naphthalenequinone” (Bioorg Med Chem, 2013).
